Experimental data reported in ChEMBL document CHEMBL1777685, “Biological evaluation of novel benzisoxazole derivatives as PPARδ agonists” (Bioorg Med Chem, 2011).
Calls of active or inactive are those of the source. No cut-off for these calls is given here.

Columns and labels:
Rattus norvegicus [1] = species on record: Rattus norvegicus; assay: Induction of oligodendrocyte precursor cell differentiation isolated from Wistar rat fetal brain cortex at 0.1 uM after 3 days by anti O1-antibody immunostaining method; format: functional
Rattus norvegicus [2] = species on record: Rattus norvegicus; assay: Induction of oligodendrocyte precursor cell differentiation isolated from Wistar rat fetal brain cortex at 0.03 uM after 3 days by anti O1-antibody immunostaining method; format: functional
Rattus norvegicus [3] = species on record: Rattus norvegicus; assay: Induction of oligodendrocyte precursor cell differentiation isolated from Wistar rat fetal brain cortex at 0.01 uM after 3 days by anti O1-antibody immunostaining method; format: functional
Method in brief: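 Primary mixed cultures from fetal Wistar rat cortex, with OPCs enriched on a Percoll gradient. Cells seeded at 1 × 10⁴/cover glass and cultured 4 days at 37 °C, 5% CO₂, then exposed to compound in DMSO (0.01% final) for 3 days; vehicle control 0.01% DMSO. Anti-O1 immunostaining, random images; stained area measured and given relative to control mean (100%).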

[4] = biological target: T1, Peroxisome proliferator-activated receptor gamma (Homo sapiens, UniProt P37231); format: functional, cell-based, CV-1
T1 sequence (P37231 whole entry): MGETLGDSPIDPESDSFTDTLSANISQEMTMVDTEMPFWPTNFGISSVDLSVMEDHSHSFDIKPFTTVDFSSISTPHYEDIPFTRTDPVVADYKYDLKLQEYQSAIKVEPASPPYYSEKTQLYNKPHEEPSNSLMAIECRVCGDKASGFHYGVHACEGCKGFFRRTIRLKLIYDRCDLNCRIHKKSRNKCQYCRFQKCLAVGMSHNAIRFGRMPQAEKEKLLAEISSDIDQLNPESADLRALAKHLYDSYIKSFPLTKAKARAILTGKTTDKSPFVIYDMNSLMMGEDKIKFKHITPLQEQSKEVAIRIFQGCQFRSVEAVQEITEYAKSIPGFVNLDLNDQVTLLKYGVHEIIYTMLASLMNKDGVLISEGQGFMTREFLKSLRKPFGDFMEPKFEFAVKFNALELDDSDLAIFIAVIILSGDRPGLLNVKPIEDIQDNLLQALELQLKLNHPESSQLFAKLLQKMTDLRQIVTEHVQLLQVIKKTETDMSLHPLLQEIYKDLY

[5] = biological target: T2, Peroxisome proliferator-activated receptor alpha (Homo sapiens, UniProt Q07869); assay: Agonist activity at human PPARalpha-LBD expressed in CV1 cells co-transfected with Gal4 after 40 hrs by luciferase based transactivation assay; format: functional, cell-based, CV-1
T2 sequence (Q07869 whole entry): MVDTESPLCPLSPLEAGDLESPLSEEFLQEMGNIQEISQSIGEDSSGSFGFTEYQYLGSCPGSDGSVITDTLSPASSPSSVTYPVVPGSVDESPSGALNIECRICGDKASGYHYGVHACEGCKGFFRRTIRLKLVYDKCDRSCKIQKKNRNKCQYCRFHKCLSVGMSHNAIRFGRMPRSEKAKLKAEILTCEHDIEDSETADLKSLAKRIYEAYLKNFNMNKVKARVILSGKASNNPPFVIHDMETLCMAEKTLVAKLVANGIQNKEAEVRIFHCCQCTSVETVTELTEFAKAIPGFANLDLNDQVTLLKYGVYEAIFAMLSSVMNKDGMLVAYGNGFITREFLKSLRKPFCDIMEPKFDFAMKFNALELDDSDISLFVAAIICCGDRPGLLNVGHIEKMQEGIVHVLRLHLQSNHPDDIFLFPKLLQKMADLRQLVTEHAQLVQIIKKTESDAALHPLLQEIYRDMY

[6] = biological target: T3, Peroxisome proliferator-activated receptor delta (Homo sapiens, UniProt Q03181); assay: Agonist activity at human PPARdelta-LBD expressed in CV1 cells co-transfected with Gal4 after 40 hrs by luciferase based transactivation assay; format: functional, cell-based, CV-1
T3 sequence (Q03181 whole entry): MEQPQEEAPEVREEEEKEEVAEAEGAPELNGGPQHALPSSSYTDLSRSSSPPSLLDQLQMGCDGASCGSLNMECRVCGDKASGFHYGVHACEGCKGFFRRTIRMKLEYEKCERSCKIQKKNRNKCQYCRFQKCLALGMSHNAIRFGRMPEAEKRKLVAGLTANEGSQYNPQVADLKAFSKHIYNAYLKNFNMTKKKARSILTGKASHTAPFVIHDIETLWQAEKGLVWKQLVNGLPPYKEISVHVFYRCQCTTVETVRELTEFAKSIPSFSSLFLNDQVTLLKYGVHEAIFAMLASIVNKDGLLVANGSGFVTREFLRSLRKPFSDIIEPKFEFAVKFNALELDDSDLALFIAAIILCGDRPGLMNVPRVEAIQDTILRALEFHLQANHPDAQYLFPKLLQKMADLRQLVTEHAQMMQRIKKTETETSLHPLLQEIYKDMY

| Compound | Activity (Rattus norvegicus [1]) | Activity (Rattus norvegicus [2]) | Activity (Rattus norvegicus [3]) | EC50 [4] [µM] | EC50 [5] [µM] | EC50 [6] [µM] |
| --- | --- | --- | --- | --- | --- | --- |
| Cc1cc2c(CCc3nc(-c4ccc(Cl)cc4Cl)oc3C(C)C)noc2cc1OCC(=O)O | Active |  |  |  |  |  |
| Cc1cc2c(CCc3sc(-c4ccc(C(F)(F)F)cc4)nc3C(C)C)noc2cc1OC(C)(C)C(=O)O | Active | Active | Active | 0.91 | 0.2 | 0.011 |
| CCCc1oc(-c2ccccc2Cl)nc1CCc1noc2cc(OC(C)(C)C(=O)O)ccc12 |  |  |  | 26.4 | 13.9 | 5.4 |
| CC(C)c1oc(-c2ccccc2O)nc1CCc1noc2cc(OC(C)(C)C(=O)O)ccc12 |  |  |  | 14.6 | 10.4 | 0.9 |
| CC(C)c1oc(-c2ccc(C(C)(C)C)cc2)nc1CCc1noc2cc(OC(C)(C)C(=O)O)ccc12 |  |  |  | 1 | 2.9 | 1.2 |
| CCCCc1ccc(-c2nc(CCc3noc4cc(OC(C)(C)C(=O)O)ccc34)c(C(C)C)o2)cc1 |  |  |  | 2.6 | 3.3 | 0.7 |
| CC(C)(Oc1ccc2c(CCc3nc(-c4ccccc4Cl)oc3C(C)(C)C)noc2c1)C(=O)O |  |  |  | > 10 | > 10 | > 10 |
| CC(C)c1oc(-c2c(Cl)cccc2Cl)nc1CCc1noc2cc(OC(C)(C)C(=O)O)ccc12 |  |  |  | > 10 | > 10 | > 10 |
| Cc1oc(-c2ccccc2)nc1CCc1noc2cc(OC(C)(C)C(=O)O)ccc12 |  |  |  | 20.8 | 12.9 | 14.9 |
| CCCc1oc(-c2ccccc2)nc1CCc1noc2cc(OC(C)(C)C(=O)O)ccc12 |  |  |  | 19.1 | 13.2 | 9.8 |
| CC(C)c1oc(-c2ccccc2C(F)(F)F)nc1CCc1noc2cc(OC(C)(C)C(=O)O)ccc12 |  |  |  | > 10 | > 10 | > 10 |
| Cc1cc(SCc2sc(-c3ccc(C(F)(F)F)cc3)nc2C)ccc1OCC(=O)O | Active | Active | Active |  |  |  |
| CCCCCCc1oc(-c2ccccc2Cl)nc1CCc1noc2cc(OC(C)(C)C(=O)O)ccc12 |  |  |  | 5.9 | 2.3 | 2 |
| CC(C)c1nc(-c2ccc(C(F)(F)F)cc2)sc1CCc1noc2cc(OC(C)(C)C(=O)O)ccc12 |  |  |  | 5.1 | 0.83 | 0.021 |
| CCc1oc(-c2ccccc2)nc1CCc1noc2cc(OC(C)(C)C(=O)O)ccc12 |  |  |  | 25.1 | 14.7 | 6.7 |
| CC(C)c1oc(-c2ccc(Cl)cc2Cl)nc1CCc1noc2cc(OC(C)(C)C(=O)O)ccc12 |  |  |  | 26.3 | 8.6 | 0.1 |
| CC(C)c1oc(-c2ccccc2Cl)nc1CCc1noc2cc(OC(C)(C)C(=O)O)ccc12 |  |  |  | 31.1 | 34.1 | 1.3 |
| COc1ccc(CC2SC(=O)NC2=O)cc1C(=O)NCc1ccc(C(F)(F)F)cc1 (centres undefined) | inactive |  |  |  |  | > 10 |
